How the values were obtained:
[1] = target: Metabotropic glutamate receptor 3 (Rattus norvegicus) (UniProt P31422); experiment: Antagonistic activity against Glutamate receptor in rat spinal cord at concentration of 21 uM.; type: functional, tissue-based
Method in brief: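 Neonatal rat spinal cord, hemisected sagittally, superfused at 1 mL/min with oxygenated Krebs-Henseleit medium containing 0.5% urethane at room temperature. Agonists were given in 2-mL doses in the superfusate. Antagonist was superfused continuously for at least 15 min before agonist retesting. Read-out was ventral root depolarization (DC potential, ventral root vs cord body), measured as amplitude and area of response.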

[2] = target: Substance-P receptor (Rattus norvegicus) (UniProt P14600); experiment: Antagonistic activity against Substance P receptor in rat spinal cord at concentration of 21 uM.
[3] = target: Substance-P receptor (Cavia porcellus) (UniProt P30547); experiment: Antagonistic activity against Substance P(6-11) receptor in guinea pig ileum at concentration of 1 uM.; type: functional, tissue-based
Method in brief: (§1)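 Distal ileum from Dunkin-Hartley guinea pigs (300-350 g, both sexes), held in a 5-mL bath of Krebs solution at 37 °C gassed with 95% O2/5% CO2. Agonist dose-response curves ran on a 3-min cycle with 1-min contact, then washout. Dose ratio = agonist EC50 with antagonist / EC50 alone. At least two preparations per compound; ratios below two were taken as insignificant.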

[4] = target: Substance-P receptor (Cavia porcellus) (UniProt P30547); experiment: Antagonistic activity against Substance P receptor in guinea pig ileum at concentration of 1 uM.; type: functional, tissue-based; method in brief: as §1
[5] = target: Substance-P receptor (Cavia porcellus) (UniProt P30547); experiment: Antagonistic activity against Substance P(6-11) receptor in guinea pig ileum at concentration of 4.5 uM.; type: functional, tissue-based; method in brief: as §1
[6] = target: Substance-P receptor (Cavia porcellus) (UniProt P30547); experiment: Antagonistic activity against Substance P receptor in guinea pig ileum at concentration of 4.5 uM.; type: functional, tissue-based; method in brief: as §1
[7] = target: Substance-P receptor (Rattus norvegicus) (UniProt P14600); experiment: Antagonistic activity against Substance P(6-11) receptor in rat spinal cord at concentration of 21 uM.
[8] = target: Substance-P receptor (Rattus norvegicus) (UniProt P14600); experiment: Antagonistic activity against Substance P receptor in rat spinal cord at concentration of 43 uM.
Substance-P receptor = Substance-P receptor (Rattus norvegicus, UniProt P14600); experiment: Compound was evaluated for the histamine releasing activity of the Substance P from isolated rat peritoneal mast cells using the procedure of Fretwell et al; type: functional, cell-based
Method in brief: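 Histamine release from isolated rat peritoneal mast cells, method of Fretwell et al. Dose-response curves were built over a range of concentrations, and EC50 values were calculated from the curves.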

[9] = target: Substance-P receptor (Rattus norvegicus) (UniProt P14600); experiment: Antagonistic activity against Substance P(6-11) receptor in rat spinal cord at concentration of 43 uM.

Substance-P receptor (Cavia porcellus), sequence (P30547 whole entry): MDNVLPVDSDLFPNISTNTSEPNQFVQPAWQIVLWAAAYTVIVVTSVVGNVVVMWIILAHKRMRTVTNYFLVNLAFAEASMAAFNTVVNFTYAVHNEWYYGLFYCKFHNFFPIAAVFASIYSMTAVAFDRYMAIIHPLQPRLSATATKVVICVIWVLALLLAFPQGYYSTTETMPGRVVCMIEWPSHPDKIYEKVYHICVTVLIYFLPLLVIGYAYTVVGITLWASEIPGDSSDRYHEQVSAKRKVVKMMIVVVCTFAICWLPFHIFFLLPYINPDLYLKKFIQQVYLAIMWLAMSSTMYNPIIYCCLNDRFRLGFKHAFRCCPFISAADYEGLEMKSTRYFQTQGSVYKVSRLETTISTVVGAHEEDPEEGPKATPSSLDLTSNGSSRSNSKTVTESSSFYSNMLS
Substance-P receptor (Rattus norvegicus), sequence (P14600 whole entry, looked up): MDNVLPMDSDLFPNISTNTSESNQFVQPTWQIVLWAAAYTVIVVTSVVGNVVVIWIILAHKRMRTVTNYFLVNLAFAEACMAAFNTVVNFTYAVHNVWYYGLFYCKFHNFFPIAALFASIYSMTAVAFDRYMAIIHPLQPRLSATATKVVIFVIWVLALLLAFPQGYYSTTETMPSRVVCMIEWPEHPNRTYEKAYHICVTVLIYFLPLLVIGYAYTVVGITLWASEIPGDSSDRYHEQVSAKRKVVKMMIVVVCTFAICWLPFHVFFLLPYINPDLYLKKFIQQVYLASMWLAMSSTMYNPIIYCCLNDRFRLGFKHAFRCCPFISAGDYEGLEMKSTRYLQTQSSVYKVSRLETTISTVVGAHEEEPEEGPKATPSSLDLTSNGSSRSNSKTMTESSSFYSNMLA
Metabotropic glutamate receptor 3 (Rattus norvegicus), sequence (P31422 23-879 limits assumed): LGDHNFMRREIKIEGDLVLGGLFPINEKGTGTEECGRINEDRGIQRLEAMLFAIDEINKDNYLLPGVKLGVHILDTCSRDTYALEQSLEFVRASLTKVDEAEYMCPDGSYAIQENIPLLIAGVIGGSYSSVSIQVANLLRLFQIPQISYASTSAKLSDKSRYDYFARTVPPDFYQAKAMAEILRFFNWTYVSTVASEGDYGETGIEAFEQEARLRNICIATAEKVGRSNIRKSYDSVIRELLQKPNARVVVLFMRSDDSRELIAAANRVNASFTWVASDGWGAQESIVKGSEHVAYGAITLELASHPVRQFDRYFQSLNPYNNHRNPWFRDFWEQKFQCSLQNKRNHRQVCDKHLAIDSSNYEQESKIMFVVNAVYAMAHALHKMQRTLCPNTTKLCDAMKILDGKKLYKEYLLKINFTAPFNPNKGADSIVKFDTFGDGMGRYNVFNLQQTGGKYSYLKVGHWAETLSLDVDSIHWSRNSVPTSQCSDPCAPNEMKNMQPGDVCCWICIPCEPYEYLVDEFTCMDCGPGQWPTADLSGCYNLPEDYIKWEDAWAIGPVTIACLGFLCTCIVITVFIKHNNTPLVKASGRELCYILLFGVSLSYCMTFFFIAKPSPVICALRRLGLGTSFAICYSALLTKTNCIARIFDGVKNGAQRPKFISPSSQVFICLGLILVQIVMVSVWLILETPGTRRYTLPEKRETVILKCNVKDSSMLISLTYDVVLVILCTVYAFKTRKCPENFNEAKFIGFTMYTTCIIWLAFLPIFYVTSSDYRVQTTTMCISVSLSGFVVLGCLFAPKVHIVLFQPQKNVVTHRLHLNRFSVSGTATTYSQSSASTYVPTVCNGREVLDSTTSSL
Substance-P receptor, sequence (P14600 whole entry): as the sequence (P14600 whole entry, looked up) above

`COC(=O)[C@H](CCSC)NC(=O)[C@H](CC(C)C)NC(=O)[C@@H](Cc1c[nH]c2ccccc12)NC(=O)[C@H](Cc1ccccc1)NC(=O)[C@@H](Cc1ccccc1)NC(=O)[C@H](CCCCNC(=O)OCc1ccccc1)NC(=O)[C@H](CC(N)=O)NC(=O)[C@@H]1CCCN1C(=O)[C@H](CCCCNC(=O)OCc1ccccc1)NC(=O)[C@@H]1CCCN1C(=O)[C@H](CCCN=C(N)N)NC(=O)OCc1ccccc1` gave a Change in amplitude response [1] of -15%, a Change in amplitude response [2] of 17% and an Activity [3] of 9.3 dose ratio. For the same compound, the Activity [4] was 5 dose ratio, the Activity [5] was 10.8 dose ratio and the Activity [6] was 11.4 dose ratio. It also gave a Change in amplitude response [7] of -44%, a Change in amplitude response [8] of 0% and an IC50 (Substance-P receptor) greater than 500 µM. For the same compound, the Change in amplitude response [9] was -54%.
